These results are taken from ChEMBL document CHEMBL2163282, “Discovery and characterization of AZD9272 and AZD6538-Two novel mGluR5 negative allosteric modulators selected for clinical development” (Bioorg Med Chem Lett, 2012).

≈ marks a conversion by molar mass, not a printed value.

The target of data set [1] is T1, Metabotropic glutamate receptor 5 (Homo sapiens, UniProt P41594). The data set is described as follows: Negative allosteric modulation of human recombinant mGluR5 expressed in HEK293 cells expressing GLAST assessed as inhibition of DHPG-induced intracellular Ca2+ level after 30 mins by FLIPR assay.
Target sequence in this assay (P41594 whole entry): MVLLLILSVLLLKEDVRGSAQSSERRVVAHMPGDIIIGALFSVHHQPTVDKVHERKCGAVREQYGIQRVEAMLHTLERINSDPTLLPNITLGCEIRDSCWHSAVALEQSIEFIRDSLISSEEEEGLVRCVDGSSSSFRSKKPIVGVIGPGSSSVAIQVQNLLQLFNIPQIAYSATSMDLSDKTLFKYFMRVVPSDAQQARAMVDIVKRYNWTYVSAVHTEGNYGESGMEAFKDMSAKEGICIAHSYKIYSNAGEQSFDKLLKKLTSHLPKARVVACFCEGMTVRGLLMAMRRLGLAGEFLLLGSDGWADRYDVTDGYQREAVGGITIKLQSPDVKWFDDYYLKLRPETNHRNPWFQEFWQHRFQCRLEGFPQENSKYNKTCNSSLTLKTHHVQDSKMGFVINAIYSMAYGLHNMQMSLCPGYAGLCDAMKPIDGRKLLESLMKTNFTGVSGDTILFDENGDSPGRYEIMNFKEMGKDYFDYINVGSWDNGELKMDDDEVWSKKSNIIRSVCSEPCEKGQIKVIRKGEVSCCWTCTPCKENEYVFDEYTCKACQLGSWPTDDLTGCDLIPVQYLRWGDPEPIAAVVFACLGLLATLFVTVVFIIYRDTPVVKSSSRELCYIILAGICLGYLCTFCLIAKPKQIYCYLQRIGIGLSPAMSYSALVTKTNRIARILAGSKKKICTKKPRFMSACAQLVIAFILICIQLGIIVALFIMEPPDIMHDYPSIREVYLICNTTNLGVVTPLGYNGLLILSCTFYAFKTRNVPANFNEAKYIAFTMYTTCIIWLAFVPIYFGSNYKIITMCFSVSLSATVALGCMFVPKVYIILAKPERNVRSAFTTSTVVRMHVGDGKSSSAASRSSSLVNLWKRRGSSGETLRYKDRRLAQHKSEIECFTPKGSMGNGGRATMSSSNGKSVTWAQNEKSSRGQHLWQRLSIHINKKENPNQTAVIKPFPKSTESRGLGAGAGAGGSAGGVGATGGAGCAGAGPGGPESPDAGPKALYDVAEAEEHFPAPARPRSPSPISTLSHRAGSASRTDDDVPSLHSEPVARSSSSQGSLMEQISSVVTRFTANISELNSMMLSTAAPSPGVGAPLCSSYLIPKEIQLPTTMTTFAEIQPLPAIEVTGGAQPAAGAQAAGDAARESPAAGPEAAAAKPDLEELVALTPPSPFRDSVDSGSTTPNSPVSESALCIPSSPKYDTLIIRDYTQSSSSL
For data set [2], the target named is T1, Metabotropic glutamate receptor 5. Description: Binding affinity to human mGluR5 expressed in HEK293 cell membranes expressing GLAST assessed as per mg of protein after 1 hr by scintillation counter.
Target sequence in this assay (P41594 21-1212 limits assumed): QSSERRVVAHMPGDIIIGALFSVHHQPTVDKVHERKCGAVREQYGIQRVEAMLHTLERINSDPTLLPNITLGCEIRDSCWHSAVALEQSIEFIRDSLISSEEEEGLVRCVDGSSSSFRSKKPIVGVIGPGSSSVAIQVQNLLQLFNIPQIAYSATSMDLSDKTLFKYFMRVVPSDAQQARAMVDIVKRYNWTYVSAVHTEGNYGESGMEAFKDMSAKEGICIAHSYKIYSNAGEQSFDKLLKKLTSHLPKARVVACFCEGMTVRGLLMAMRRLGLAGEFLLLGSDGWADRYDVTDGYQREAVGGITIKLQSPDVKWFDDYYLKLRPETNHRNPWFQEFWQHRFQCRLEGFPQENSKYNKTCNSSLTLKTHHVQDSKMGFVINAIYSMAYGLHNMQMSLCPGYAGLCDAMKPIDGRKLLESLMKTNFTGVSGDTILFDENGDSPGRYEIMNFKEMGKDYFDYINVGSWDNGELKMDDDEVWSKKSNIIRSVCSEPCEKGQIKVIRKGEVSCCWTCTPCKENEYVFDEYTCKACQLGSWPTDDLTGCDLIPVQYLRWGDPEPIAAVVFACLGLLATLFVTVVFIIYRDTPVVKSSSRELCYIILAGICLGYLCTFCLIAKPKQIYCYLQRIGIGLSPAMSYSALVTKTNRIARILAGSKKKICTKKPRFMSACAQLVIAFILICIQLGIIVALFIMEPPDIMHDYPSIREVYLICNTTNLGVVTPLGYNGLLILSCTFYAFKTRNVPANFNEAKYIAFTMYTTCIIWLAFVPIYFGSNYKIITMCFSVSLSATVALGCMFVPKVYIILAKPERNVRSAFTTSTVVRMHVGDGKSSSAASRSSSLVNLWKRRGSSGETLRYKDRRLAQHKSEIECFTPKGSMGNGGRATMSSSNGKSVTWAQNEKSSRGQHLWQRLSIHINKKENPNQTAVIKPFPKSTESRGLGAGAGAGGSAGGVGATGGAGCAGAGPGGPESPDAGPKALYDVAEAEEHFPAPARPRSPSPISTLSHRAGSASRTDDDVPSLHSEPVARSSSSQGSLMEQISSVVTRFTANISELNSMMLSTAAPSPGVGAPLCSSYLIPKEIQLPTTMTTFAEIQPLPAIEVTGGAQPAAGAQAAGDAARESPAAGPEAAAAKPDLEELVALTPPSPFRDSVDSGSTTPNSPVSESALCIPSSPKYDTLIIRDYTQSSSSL
Data set [3] is described as follows: Equilibrium solubility of the compound […]. It is filed as physicochemical. Put shortly:
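Solubility was measured by a dried-DMSO rapid-throughput method.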

Data set [4] is described as follows: Intrinsic clearance in rat liver microsomes. It is filed as ADME, Microsome. Particulars: read-out: CLH; call rule not given here. The method in brief: (§1)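 Intrinsic clearance was determined in human or rat microsomes and expressed per min per mg protein.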
In general terms: Microsomes from liver hold many membrane-bound enzymes, among them those of drug oxidation.

The nature of data set [5]: Intrinsic clearance in human liver microsomes. Type of data set: ADME, Microsome. Conditions: read-out: CLH. The method in brief:
as §1

The target in data set [6] is T1, Metabotropic glutamate receptor 5. The data set is described as follows: Binding affinity to human mGluR5 expressed in HEK293 cell membranes expressing GLAST by scintillation counting.
Target sequence in this assay (P41594 whole entry): as the sequence (P41594 whole entry) above
For data set [7] the target is unchanged. Description: Binding affinity to human mGluR5 expressed in HEK293 cell membranes expressing GLAST after 1 hr by scintillation counter in presence of 20 nM MPEP. Put shortly:
(§2)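 [3H]AZD9272 equilibrium saturation binding on membranes from human mGluR5-GHEK cells (HEK293 stably expressing glutamate/aspartate transporter), run without MPEP or with 10 or 20 nM MPEP; filtration termination; Kd and Bmax (pmol/mg protein) derived per assay, three separate assays.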
Target sequence in this assay (P41594 whole entry): as above

A further data set relates to Brain. Description: Drug uptake in Sprague-Dawley rat brain at 10 and 30 nmol/kg, iv administered as infusion after 5 mins by autoradiographic analysis. Type of data set: ADME, organism-based. Conditions: in vivo. Put shortly: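 Rats were dosed intravenously with [3H]AZD9272 at 10 or 30 nmol/kg. Five minutes later, brains were removed and sectioned sagittally. Radiolabel distribution was assessed by conventional autoradiography.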

Data set [8] concerns the target Metabotropic glutamate receptor 5 (Rattus norvegicus, UniProt P31424). The data set is described as follows: Binding affinity to mGluR5 in Sprague-Dawley rat striatum after 60 mins by autoradiographic analysis.
Data set [9] addresses T1, Metabotropic glutamate receptor 5. Description: Binding affinity to human mGluR5 expressed in HEK293 cell membranes expressing GLAST after 1 hr by scintillation counter in absence of MPEP. Put shortly: as §2
Target sequence in this assay (P41594 whole entry): as above
The target is the same in data set [10]. The data set is described as follows: Binding affinity to human mGluR5 expressed in HEK293 cell membranes expressing GLAST after 1 hr by scintillation counter in presence of 10 nM MPEP. Put shortly: as §2
Target sequence in this assay (P41594 whole entry): as above

For orientation: IC50 means the point on the concentration scale where inhibition reaches its midpoint. By solubility is commonly meant how much of the substance goes into solution per volume. A word on the Kd: it is a measure of binding affinity in units of concentration.

Chain of Metabotropic glutamate receptor 5 (Rattus norvegicus, UniProt P31424) (P31424 whole entry): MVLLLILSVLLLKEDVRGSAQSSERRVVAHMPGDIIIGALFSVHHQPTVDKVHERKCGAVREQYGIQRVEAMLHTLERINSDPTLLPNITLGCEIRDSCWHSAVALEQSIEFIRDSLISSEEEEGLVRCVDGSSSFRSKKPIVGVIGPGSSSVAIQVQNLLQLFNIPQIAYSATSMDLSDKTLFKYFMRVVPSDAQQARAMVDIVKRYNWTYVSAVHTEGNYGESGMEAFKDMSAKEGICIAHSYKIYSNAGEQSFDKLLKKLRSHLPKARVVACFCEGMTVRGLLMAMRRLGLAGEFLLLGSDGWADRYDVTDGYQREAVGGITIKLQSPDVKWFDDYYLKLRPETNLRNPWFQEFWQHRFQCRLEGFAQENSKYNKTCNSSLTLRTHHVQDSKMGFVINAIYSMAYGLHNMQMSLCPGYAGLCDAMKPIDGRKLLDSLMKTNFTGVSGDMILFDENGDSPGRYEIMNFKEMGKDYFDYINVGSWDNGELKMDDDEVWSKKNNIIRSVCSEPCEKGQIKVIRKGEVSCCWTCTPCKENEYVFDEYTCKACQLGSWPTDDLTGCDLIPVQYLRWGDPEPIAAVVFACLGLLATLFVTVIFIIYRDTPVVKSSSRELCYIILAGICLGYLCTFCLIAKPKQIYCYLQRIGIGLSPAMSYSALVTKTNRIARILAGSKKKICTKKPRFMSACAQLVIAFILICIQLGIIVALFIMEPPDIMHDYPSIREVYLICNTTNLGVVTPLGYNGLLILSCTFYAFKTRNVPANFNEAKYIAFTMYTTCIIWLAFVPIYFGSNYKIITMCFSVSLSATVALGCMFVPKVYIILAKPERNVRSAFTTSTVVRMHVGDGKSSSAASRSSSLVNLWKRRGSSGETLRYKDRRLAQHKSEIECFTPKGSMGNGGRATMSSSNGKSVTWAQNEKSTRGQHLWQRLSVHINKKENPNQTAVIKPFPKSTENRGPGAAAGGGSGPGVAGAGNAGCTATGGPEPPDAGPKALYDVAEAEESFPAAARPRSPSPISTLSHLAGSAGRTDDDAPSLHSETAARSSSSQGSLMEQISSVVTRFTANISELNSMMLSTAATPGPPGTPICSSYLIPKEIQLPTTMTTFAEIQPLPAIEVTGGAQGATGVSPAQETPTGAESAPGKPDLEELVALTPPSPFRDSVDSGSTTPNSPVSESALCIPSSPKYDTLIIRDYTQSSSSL

On to `Clc1cccc(-c2nc(-c3ccccn3)no2)c1`, for which the IC50 in [1] was 116 nM. The same measure, in the same setting: with `N#Cc1cc(F)cc(-c2nc(-c3cnccn3)no2)c1` the figure was 4700 nM; with `Cc1cccc(-c2nc(-c3ccccn3)no2)c1`, 443 nM. Consider `Clc1ccccc1-c1nc(-c2ccccn2)no1`, for which the IC50 in data set [1] is 436 nM. On the same count and under the same terms, with `N#Cc1cc(C#N)cc(-c2nc(-c3ccccn3)no2)c1` the figure was 176 nM; with `Clc1cc(Cl)cc(-c2nc(-c3ccccn3)no2)c1`, 142 nM.

On to `N#Cc1cc(F)cc(-c2nc(-c3ncccn3)no2)c1`, for which the IC50 in data set [1] turned out to be 1100 nM. Still for that read-out and setting: next, `N#Cc1cc(F)cc(-c2ccc(-c3ccccn3)o2)c1`: 61 nM. On the same count and under the same terms, next, `Clc1cccc(-c2nc(-c3ccccn3)no2)c1Cl`: 274 nM; `FC(F)(F)Oc1cccc(-c2nc(-c3ccccn3)no2)c1`: 700 nM; `FC(F)(F)c1cc(-c2nc(-c3ccccn3)no2)cc(C(F)(F)F)c1`: above 10000 nM.

As to `N#Cc1cc(F)cc(-c2nc(-c3ccccn3)co2)c1`, the IC50 in data set [1] came out at 22 nM. Still for that read-out and setting: with `Fc1cccc(-c2nc(-c3ccccn3)no2)c1` the figure was 845 nM.

`Cc1cccc(C#Cc2ccccc2)n1`: the Bmax in data set [2] was determined as 4.4 pmol.

Turning to `Brc1cccc(-c2nc(-c3ccccn3)no2)c1`, the IC50 in data set [1] was found to be 118 nM. Still for that read-out and setting: next, `O=[N+]([O-])c1cccc(-c2nc(-c3ccccn3)no2)c1`: 236 nM. `Clc1ccc(-c2nc(-c3ccccn3)no2)cc1Cl`: the IC50 in data set [1] is above 10000 nM.

`Clc1ccc(-c2nc(-c3ccccn3)no2)cc1`: the IC50 in data set [1] is above 10000 nM. Turning to `NC(=O)c1ccccc1-c1nc(-c2ccccn2)no1`, the half-maximal inhibitory concentration (IC50) in [1] is 3300 nM. Still for that read-out and setting: next, `N#Cc1cc(F)cc(-c2noc(-c3ccccn3)n2)c1`: 23 nM.

The compound `N#Cc1cc(F)cc(-c2nc(-c3ccccn3)no2)c1` registered a solubility in data set [3] of 78.1 µM (≈ 20.8 µg/mL). Besides, the microsomal CLint was 29 µL/min/mg in [4] and 92 µL/min/mg in data set [5]. In data set [1], the IC50 stood at 25 nM.

For the compound `Fc1cc(F)cc(-c2nc(-c3ccccn3)no2)c1`, the IC50 in data set [1] came out at 154 nM. For `Clc1ccc(-c2nc(-c3ccccn3)no2)c(Cl)c1`, the IC50 in data set [1] stood at 1700 nM. On the same count and under the same terms, next, `COc1cccc(-c2nc(-c3ccccn3)no2)c1`: 540 nM. For the compound `[3H]c1c(F)cc(-c2nc(-c3ccc(F)cn3)no2)cc1C#N`, the Kd in [6] was 2.8 nM; in [7], 7.2 nM; in data set [8], 9.4 nM; in data set [9], 3.8 nM; in data set [10], 5.5 nM. Besides, the Drug uptake result in the data set on Brain is listed as “Active”.
